The values below come from ChEMBL document CHEMBL1212734, “In vitro pharmacodynamics of levofloxacin and other aerosolized antibiotics under multiple conditions relevant to chronic pulmonary infection in cystic fibrosis” (2010).

Format in all cases: functional
The subject of experiment [1] is Stenotrophomonas maltophilia. Description: Antibacterial activity against Stenotrophomonas maltophilia by broth dilution method. A general note: Dilution methods test growth across graded concentrations, often in twofold steps.
Experiment [2] concerns Pseudomonas aeruginosa. Description: Antibacterial activity against Pseudomonas aeruginosa PA1042 assessed as inhibition of biofilm formation by microtiter plate reader assay. An outline of the steps: (§1)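 Biofilms of cystic fibrosis P. aeruginosa isolates were grown and tested by a previously described method. The endpoint was the biofilm inhibitory concentration, the drug level that prevents biofilm cell growth, compared against planktonic broth-microdilution MICs.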

The subject of experiment [3] is Pseudomonas aeruginosa. Description: Antibacterial activity against Pseudomonas aeruginosa PA5043 assessed as inhibition of biofilm formation by microtiter plate reader assay. The essentials:
as §1

The subject of experiment [4] is Pseudomonas aeruginosa. The experiment in a line: Antibacterial activity against Pseudomonas aeruginosa by broth dilution method. The essentials: (§2)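 Broth microdilution MIC per CLSI reference method; twofold serial dilutions in cation-adjusted Mueller-Hinton broth. […] Endpoint read by OD600 and confirmed visually.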
Experiment [5] relates to Achromobacter xylosoxidans. Description: Antibacterial activity against Alcaligenes xylosoxidans by broth dilution method.
Experiment [6] concerns Burkholderia cepacia. Description: Antibacterial activity against Burkholderia cepacia clinical isolates by broth dilution method.
Experiment [7] relates to Pseudomonas aeruginosa. The experiment in a line: Antibacterial activity against Pseudomonas aeruginosa ATCC 27853 by broth dilution method. An outline of the steps: as §2
Experiment [8] relates to Pseudomonas aeruginosa. Description: Antibacterial activity against Pseudomonas aeruginosa PA5063 assessed as inhibition of biofilm formation by microtiter plate reader assay. The essentials: as §1
For experiment [9], the system named is Staphylococcus aureus. The experiment in a line: Antibacterial activity against methicillin-resistant Staphylococcus aureus by broth dilution method. The essentials:
as §2

Experiment [10] concerns Pseudomonas aeruginosa. The experiment in a line: Antibacterial activity against Pseudomonas aeruginosa ATCC 27853 assessed as inhibition of biofilm formation by microtiter plate reader assay.
Experiment [11] deals with Pseudomonas aeruginosa. Description: Antibacterial activity against Pseudomonas aeruginosa PA5043 by broth dilution method. An outline of the steps: as §2
Experiment [12] deals with Staphylococcus aureus. Description: Antibacterial activity against methicillin-sensitive Staphylococcus aureus by broth dilution method.
For experiment [13], the system named is Pseudomonas aeruginosa. Description: Antibacterial activity against Pseudomonas aeruginosa PA5063 by broth dilution method. An outline of the steps: as §2
Experiment [14] relates to Pseudomonas aeruginosa. The experiment in a line: Antibacterial activity against Pseudomonas aeruginosa PA1054 assessed as inhibition of biofilm formation by microtiter plate reader assay. The essentials:
as §1

For experiment [15], the system named is Pseudomonas aeruginosa. Description: Antibacterial activity against Pseudomonas aeruginosa PA1054 by broth dilution method. The essentials: as §2
The subject of experiment [16] is Pseudomonas aeruginosa. Description: Antibacterial activity against Pseudomonas aeruginosa PA1042 by broth dilution method. An outline of the steps: as §2

In brackets after ≈: the same amount, converted by molar mass.

The term MIC50 denotes the lowest concentration that inhibits either 50% of growth or 50% of the strains tested, depending on the study. Usually MIC90 stands for an inhibitory concentration at the 90% level, which refers to growth in some studies and to a panel of isolates in others. A higher MIC90 goes with weaker potency. With `NCC[C@H](O)C(=O)N[C@@H]1C[C@H](N)[C@@H](O[C@H]2O[C@H](CN)[C@@H](O)[C@H](O)[C@H]2O)[C@H](O)[C@H]1O[C@H]1O[C@H](CO)[C@@H](O)[C@H](N)[C@H]1O` [AMIKACIN], the MIC50 was 128 µg/mL (≈ 219 µM) in experiment [1]; 16 µg/mL (≈ 27.3 µM) in experiment [4]; greater than 128 µg/mL in [5]; 128 µg/mL (≈ 219 µM) in experiment [6]; 8 µg/mL (≈ 13.7 µM) in experiment [9]; 1 µg/mL (≈ 1.71 µM) in experiment [12]. The MIC90 in experiment [1] is greater than 128 µg/mL; in [4], greater than 128 µg/mL; in experiment [5], greater than 128 µg/mL; in experiment [6], greater than 128 µg/mL; in experiment [9], 16 µg/mL (≈ 27.3 µM); in experiment [12], 4 µg/mL (≈ 6.83 µM). Also, the BBC in experiment [2] came out at 8 µg/mL; in experiment [3] it was 64 µg/mL; in experiment [8] it was 16 µg/mL; in experiment [10] it was 8 µg/mL; in experiment [14], 4 µg/mL. Also, the MIC in experiment [7] came to 2 µg/mL (≈ 3.42 µM); in experiment [11] it was 64 µg/mL (≈ 109 µM); in experiment [13], 2 µg/mL (≈ 3.42 µM); in [14] (Pseudomonas aeruginosa, PA1054), 1 µg/mL (≈ 1.71 µM); in experiment [15], 1 µg/mL (≈ 1.71 µM); in experiment [16], 4 µg/mL (≈ 6.83 µM).
With `O=C(O)c1cn(C2CC2)c2cc(N3CCNCC3)c(F)cc2c1=O` [CIPROFLOXACIN], the MIC50 in experiment [1] came out at 4 µg/mL (≈ 12.1 µM); in [4], 1 µg/mL (≈ 3.02 µM); in experiment [5], 4 µg/mL (≈ 12.1 µM); in [9], 16 µg/mL (≈ 48.3 µM); in [12], 0.125 µg/mL (≈ 0.377 µM). For the same molecule, the MIC90 in experiment [1] was 16 µg/mL (≈ 48.3 µM); in [4], 8 µg/mL (≈ 24.1 µM); in experiment [5] it was 16 µg/mL (≈ 48.3 µM); in experiment [9], greater than 32 µg/mL; in experiment [12] it was 0.5 µg/mL (≈ 1.51 µM).
